Results: ChEMBL document CHEMBL1135725, “N-Aryl N'-hydroxyguanidines, a new class of NO-donors after selective oxidation by nitric oxide synthases: structure-activity relationship” (J Med Chem, 2002)

Key:
[1] = target: T1, Nitric oxide synthase, inducible (Mus musculus) (UniProt P29477); assay: Nitric oxide (NO) formation during oxidation of NADPH and O2, catalyzed by NOS II detected spectrophotometrically using hemoglobin assay.; type: functional
T1 sequence (whole entry): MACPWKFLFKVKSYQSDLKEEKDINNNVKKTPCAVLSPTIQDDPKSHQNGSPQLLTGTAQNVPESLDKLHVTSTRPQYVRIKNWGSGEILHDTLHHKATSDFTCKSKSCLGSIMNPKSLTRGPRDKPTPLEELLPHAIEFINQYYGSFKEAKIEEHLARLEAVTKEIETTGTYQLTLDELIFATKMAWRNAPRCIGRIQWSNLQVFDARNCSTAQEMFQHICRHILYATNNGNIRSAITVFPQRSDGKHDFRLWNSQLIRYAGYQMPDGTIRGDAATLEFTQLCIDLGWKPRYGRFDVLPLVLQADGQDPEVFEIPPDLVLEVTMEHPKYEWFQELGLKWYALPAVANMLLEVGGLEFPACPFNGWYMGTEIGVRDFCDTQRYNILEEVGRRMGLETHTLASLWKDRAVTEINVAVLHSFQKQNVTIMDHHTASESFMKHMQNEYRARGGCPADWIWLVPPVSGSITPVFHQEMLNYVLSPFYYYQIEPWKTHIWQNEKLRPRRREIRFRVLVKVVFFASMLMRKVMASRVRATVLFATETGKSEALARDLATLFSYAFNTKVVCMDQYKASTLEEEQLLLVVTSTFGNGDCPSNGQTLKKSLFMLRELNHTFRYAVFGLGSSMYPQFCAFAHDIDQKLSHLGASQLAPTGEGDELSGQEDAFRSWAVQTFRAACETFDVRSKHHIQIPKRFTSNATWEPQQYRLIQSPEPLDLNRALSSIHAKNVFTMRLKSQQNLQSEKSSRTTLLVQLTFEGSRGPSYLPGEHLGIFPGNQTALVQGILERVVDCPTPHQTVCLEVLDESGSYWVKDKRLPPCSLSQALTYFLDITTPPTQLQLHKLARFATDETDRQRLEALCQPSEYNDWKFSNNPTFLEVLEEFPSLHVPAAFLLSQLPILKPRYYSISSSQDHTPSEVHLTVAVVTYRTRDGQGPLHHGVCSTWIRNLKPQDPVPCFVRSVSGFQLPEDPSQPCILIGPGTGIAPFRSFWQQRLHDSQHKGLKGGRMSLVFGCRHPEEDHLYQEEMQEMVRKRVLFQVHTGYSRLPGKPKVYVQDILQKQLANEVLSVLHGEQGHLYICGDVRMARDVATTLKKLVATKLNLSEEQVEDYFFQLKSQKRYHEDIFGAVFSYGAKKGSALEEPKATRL
How it was run: (§1)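 Purified recombinant NOS II (E. coli) at 20-30 nM was run at 37 °C in 50 mM HEPES pH 7.4 with 1 mM NADPH, 100 μM BH4, 5 mM DTT, 100 U/mL SOD, 100 U/mL catalase, 12-15 μM oxyhemoglobin and 500 μM substrate, against a buffer reference. The initial rate was followed at 401 nm (ε 34 mM⁻¹ cm⁻¹), or at 577 nm for strongly absorbing compounds (ε 14.5). Values are means ± SD of three to eight experiments.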

[2] = target: T2, Nitric oxide synthase 3 (Mus musculus) (UniProt P70313); assay: Nitric oxide (NO) formation during oxidation of NADPH and O2, catalyzed by NOS III was detected spectrophotometrically using hemoglobin assay; type: functional
T2 sequence (whole entry): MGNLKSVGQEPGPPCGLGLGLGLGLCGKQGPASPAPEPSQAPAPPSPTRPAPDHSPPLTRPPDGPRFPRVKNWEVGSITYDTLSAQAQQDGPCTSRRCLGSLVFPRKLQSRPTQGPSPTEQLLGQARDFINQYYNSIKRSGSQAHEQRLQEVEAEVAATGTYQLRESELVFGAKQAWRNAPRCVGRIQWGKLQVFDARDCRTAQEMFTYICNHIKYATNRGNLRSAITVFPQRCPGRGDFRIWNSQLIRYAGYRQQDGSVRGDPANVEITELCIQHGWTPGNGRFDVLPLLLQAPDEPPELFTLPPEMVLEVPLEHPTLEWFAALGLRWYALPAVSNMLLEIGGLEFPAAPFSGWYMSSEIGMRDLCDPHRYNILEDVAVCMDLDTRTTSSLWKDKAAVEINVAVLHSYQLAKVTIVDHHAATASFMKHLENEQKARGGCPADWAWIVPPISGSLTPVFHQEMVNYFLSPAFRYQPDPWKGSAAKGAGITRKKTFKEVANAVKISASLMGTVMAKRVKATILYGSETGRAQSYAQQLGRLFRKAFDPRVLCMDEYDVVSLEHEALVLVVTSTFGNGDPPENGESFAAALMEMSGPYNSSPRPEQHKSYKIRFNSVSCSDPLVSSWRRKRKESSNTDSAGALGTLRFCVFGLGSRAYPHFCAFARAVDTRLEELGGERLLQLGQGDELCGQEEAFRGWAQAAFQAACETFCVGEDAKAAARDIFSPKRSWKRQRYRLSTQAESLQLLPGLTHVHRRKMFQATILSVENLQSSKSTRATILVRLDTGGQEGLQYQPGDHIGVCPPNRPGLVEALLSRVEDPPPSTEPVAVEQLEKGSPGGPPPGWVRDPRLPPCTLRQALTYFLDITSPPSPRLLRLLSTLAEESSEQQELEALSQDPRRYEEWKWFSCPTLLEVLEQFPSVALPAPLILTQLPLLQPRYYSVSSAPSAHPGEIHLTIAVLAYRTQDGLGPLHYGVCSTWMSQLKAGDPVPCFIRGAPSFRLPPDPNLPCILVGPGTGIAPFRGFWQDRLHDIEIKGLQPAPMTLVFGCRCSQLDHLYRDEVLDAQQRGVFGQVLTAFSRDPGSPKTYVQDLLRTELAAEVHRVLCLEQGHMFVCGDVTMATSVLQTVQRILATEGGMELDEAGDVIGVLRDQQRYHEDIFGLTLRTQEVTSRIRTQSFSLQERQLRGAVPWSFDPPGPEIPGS
How it was run: (§2)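 Hemoglobin assay with purified recombinant NOS I (rat brain, expressed in S. cerevisiae) or NOS III (E. coli), at 37 °C in 50 mM HEPES pH 7.4. The mix held 1 mM NADPH, 100 μM BH4, 5 mM DTT, SOD/catalase, oxyhemoglobin, 1 mM CaCl2, 10 μg/mL CaM and 500 μM substrate. Methemoglobin formation was read at 401 nm. Activity is given as percent of that with 500 μM NOHA, from three to five experiments.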

[3] = target: Nitric oxide synthase 1 (Rattus norvegicus) (UniProt P29476); assay: Nitric oxide (NO) formation during oxidation of NADPH and O2, catalyzed by NOS I was detected spectrophotometrically using hemoglobin assay; type: functional; how it was run: as §2
[4] = target: T1, Nitric oxide synthase, inducible (Mus musculus); assay: (§3) Kinetic constant for NO formation during transformation of oxyhemoglobin to methemoglobin using NADPH and molecular Oxygen in the presence of (NOS II); type: functional
How it was run: (§4)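 Recombinant NOS II (E. coli-expressed, purified) assayed at 37 °C in 50 mM HEPES pH 7.4 with 1 mM NADPH, 100 μM BH4, 5 mM DTT, SOD and catalase (100 U/mL each), and 12-15 μM oxyhemoglobin. Substrate was varied from 5 μM to 2.5 mM. Enzyme level was set to keep oxyhemoglobin conversion below 30%. Kinetic constants come from the initial methemoglobin formation rate at 401 nm; three to four experiments.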

[5] = target: T1, Nitric oxide synthase, inducible (Mus musculus); assay: Nitric oxide (NO) formation during oxidation by NADPH and O2, catalyzed by NOS II was detected spectrophotometrically using hemoglobin assay; type: functional; how it was run: as §1
[6] = target: T1, Nitric oxide synthase, inducible (Mus musculus); assay: as §3; how it was run: as §4
[7] = target: T1, Nitric oxide synthase, inducible (Mus musculus); assay: Nitric oxide (NO) formation during oxidation of NADPH and O2, catalyzed by NOS II was detected spectrophotometrically using hemoglobin assay; type: functional; how it was run: as §1

Chain of Nitric oxide synthase 1 (Rattus norvegicus) (P29476 whole entry): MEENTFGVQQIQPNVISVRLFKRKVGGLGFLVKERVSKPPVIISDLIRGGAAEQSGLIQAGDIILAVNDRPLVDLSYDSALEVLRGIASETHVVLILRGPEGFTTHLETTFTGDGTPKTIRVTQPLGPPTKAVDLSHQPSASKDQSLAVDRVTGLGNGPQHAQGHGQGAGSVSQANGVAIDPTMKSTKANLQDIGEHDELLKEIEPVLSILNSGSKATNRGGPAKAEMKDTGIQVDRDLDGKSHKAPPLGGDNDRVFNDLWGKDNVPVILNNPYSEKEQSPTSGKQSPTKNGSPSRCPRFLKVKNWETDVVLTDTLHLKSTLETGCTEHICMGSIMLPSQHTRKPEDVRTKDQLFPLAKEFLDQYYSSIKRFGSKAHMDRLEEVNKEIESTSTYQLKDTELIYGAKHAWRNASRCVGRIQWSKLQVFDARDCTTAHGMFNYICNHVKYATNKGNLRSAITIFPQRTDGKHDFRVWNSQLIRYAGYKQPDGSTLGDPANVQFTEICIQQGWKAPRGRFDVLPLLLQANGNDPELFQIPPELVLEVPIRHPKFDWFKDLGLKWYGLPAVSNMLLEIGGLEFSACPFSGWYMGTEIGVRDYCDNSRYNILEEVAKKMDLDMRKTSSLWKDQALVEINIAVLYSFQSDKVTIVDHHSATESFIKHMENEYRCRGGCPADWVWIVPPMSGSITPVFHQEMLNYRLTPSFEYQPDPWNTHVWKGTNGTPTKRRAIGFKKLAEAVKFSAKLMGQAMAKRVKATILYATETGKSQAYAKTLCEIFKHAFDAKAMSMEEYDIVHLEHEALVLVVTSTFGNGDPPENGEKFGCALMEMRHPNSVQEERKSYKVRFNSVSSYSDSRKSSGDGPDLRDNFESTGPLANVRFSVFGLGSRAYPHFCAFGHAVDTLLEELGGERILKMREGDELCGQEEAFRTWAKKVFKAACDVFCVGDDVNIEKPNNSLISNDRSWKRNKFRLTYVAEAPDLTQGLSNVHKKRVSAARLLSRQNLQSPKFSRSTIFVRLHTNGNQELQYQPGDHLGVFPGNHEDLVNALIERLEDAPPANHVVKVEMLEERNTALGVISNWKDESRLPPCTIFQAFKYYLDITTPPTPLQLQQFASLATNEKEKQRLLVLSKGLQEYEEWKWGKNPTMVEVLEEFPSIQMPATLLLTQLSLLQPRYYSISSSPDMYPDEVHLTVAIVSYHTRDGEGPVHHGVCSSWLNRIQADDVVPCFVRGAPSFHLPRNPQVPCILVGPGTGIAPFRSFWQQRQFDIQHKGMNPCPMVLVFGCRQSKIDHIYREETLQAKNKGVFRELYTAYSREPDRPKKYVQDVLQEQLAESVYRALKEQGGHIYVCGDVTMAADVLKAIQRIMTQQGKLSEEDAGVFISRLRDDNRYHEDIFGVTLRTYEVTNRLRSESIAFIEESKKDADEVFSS

Row | NOHA [1] | Structure (SMILES) | other results
1 | 6% | N/C(=N/c1cccc(CO)c1)NO | NOHA [2]: < 0.2%; NOHA [3]: < 0.2%
2 | 2% | N/C(=N/c1ccc([N+](=O)[O-])cc1)NO | –
3 | 0.5% | N/C(=N/c1ccc(C(F)(F)F)cc1)NO | –
4 | 41% | N/C(=N/c1ccc(F)cc1)NO | k cat [4]: 5.83 s⁻¹; NOHA [2]: < 0.2%; NOHA [3]: 4.5%
5 | < 0.2% | O/N=C/c1ccc(Cl)cc1 | –
6 | < 0.2% | N/C(=N\O)c1ccc(Cl)cc1 | –
7 | 5% | COc1ccccc1/N=C(/N)NO | –
8 | < 0.2% | COc1ccc(/C=N/O)cc1 | –
9 | 8% | N/C(=N/c1ccc(N)cc1)NO | NOHA [2]: < 0.2%; NOHA [3]: 4.5%
10 | 2.5% | N/C(=N/c1cccc(C(F)(F)F)c1)NO | –
11 | < 0.2% | ON=C(Nc1ccccc1)Nc1ccccc1 | –

Further lines, the molecule ahead of its results:

Row | Structure (SMILES) | NOHA [1] | other results
12 | COc1ccc(N/C(C)=N/O)cc1 | < 0.2% | –
13 | CC(C(=O)O)c1ccc(NC(=N)NO)cc1 (stereo not given) | < 0.2% | –
14 | C/C(=N\O)c1ccc(Cl)cc1 | < 0.2% | –
15 | N=C(NO)Nc1ccccc1 | 20% | k cat [4]: 2.17 s⁻¹; NOHA [2]: < 0.2%; NOHA [3]: 1.5%
16 | N/C(=N/c1ccc(O)cc1)NO | 16.5% | k cat [4]: 1.83 s⁻¹; NOHA [2]: < 0.2%; NOHA [3]: 8.5%
17 | N/C(=N/c1cccc(Cl)c1)NO | 5% | –
18 | COc1ccc(/C(C)=N/O)cc1 | < 0.2% | –
19 | N/C(=N/c1ccsc1)NO | 9.5% | k cat [4]: 0.667 s⁻¹
20 | N/C(=N/c1ccc2c[nH]nc2c1)NO | 2.5% | –
21 | N/C(=N\O)N1CCc2ccccc2C1 | < 0.2% | –
22 | N=C(NO)Nc1cccc(CN)c1 | 1.5% | –
23 | N/C(=N/c1cccc(N)c1)NO | 3.5% | NOHA [2]: 6.5%; NOHA [3]: 2.5%
24 | CC(C)(C)c1ccc(NC(=N)NO)cc1 | – | NOHA [5]: < 0.2%
25 | N/C(=N\O)NCCc1ccccc1 | 6% | –
26 | COc1ccc(C(=N)NO)cc1 | < 0.2% | –
27 | N/C(=N\O)c1ccccc1 | < 0.2% | –
28 | N=C(NO)Nc1ccc(Cl)cc1 | 13% | NOHA [2]: < 0.2%; NOHA [3]: < 0.2%; k cat [6]: 1.63 s⁻¹
29 | N=C(NO)NCc1ccccc1 | 15% | –
30 | COc1ccc(NC(=N)NO)cc1 | 8% | k cat [4]: 2.42 s⁻¹; NOHA [2]: < 0.2%; NOHA [3]: 3.5%
31 | Cc1ccc(NC(=N)NO)cc1 | 17.5% | k cat [4]: 4.92 s⁻¹; NOHA [2]: < 0.2%; NOHA [3]: < 0.2%
32 | N/C(=N/c1ccccc1Cl)NO | 5% | –
33 | N/C(=N/c1ccc(Br)cc1)NO | 7.5% | –
34 | N/C(=N/c1ccc(CC(=O)O)cc1)NO | < 0.2% | –
35 | N/C(=N/CCCC(N)C(=O)O)NO (stereo not given) | – | Activity (nM (nM of NOS)) [7]: 425; k cat [4]: 7.08 s⁻¹; Activity (nM (nM of NOS)) [2]: 65; Activity (nM (nM of NOS)) [3]: 130
36 | C/C(=N/c1ccc(Cl)cc1)NO | < 0.2% | –
37 | N/C(=N/c1ccc(OCC(=O)O)cc1)NO | < 0.2% | –
